Laboratory results as given in publication PMC3313473 (Free radical biology & medicine, 2011).

How the values were obtained:
[1] = tested on: primary human skeletal muscle cells (proliferating, differentiating, differentiated); assay: MTS cell viability assay; type: cell-based; settings: 48 h
[2] = tested on: primary human skeletal myotubes; assay: Morphological imaging and cell counting of myotubes; type: cell-based; settings: 5 µM
[3] = tested on: citrate synthase activity in primary human myotubes; assay: Citrate synthase activity in myotubes; type: cell-based; settings: simvastatin-treated myotubes
[4] = tested on: primary human myotubes; assay: Mitochondrial superoxide production, MitoSOX Red flow cytometry; type: cell-based; settings: 5 µM, 48 h
[5] = tested on: primary human skeletal myotubes; assay: Intracellular ROS generation, DCF-DA staining; type: cell-based; settings: simvastatin treated myotubes
[6] = tested on: primary human skeletal myotubes; assay: TUNEL assessment of apoptotic myonuclei; type: cell-based; settings: 5 µM, 48 h
How it was run: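 Coverslip-grown myotubes exposed 48 h to test compound or 0.1% DMSO vehicle; fixed in 4% paraformaldehyde/PBS (pH 7.4) 20 min RT, permeabilized with 0.1% Triton X-100 in 0.1% sodium citrate 10 min at 4°C. TdT/fluorescein-dUTP labelling 60 min at 37°C, humidified, dark; DAPI counterstain. DNase I positive and label-only negative controls. Positive myonuclei counted over multiple sections as % of DAPI nuclei.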

[7] = tested on: Bax; assay: Western immunoblot of Bax; type: cell-based, human; settings: 5 µM, 48 h
[8] = tested on: Bcl-2; assay: Western immunoblot of Bcl-2; type: cell-based, human; settings: 5 µM, 48 h
[9] = tested on: isolated myofibers; settings: 50 µM simvastatin; ref Sirvent et al. 29; cited from earlier work
[10] = tested on: mitochondrial PTP; settings: ref Velho et al. 37; cited from earlier work

SMILES | Effect of mevalonate on simvastatin-induced decrease in cell viability ([1]; differentiating cells, 1 µM simvastatin + 50 µM mevalonate) | Effect of mevalonate on simvastatin-induced decrease in cell viability ([1]; proliferating cells, 5 µM simvastatin + 50 µM mevalonate) | IC50 ([1]; Homo sapiens, read-out: IC50 for viability, proliferating cells, 48 h, MTS) [µM] | Changes in the morphology of myotubes ([2]; 24 h) | Changes in the morphology of myotubes ([2]; 48 h) | Fewer myotubes compared with DMSO-treated controls ([2]; 48 h) [%] | Myotube cell number ([2]; 48 h) | Citrate synthase activity [3] [µmol/g/min] | Increase in O2•− generation compared to DMSO control [4] | MitoSOX Red mean fluorescence intensity ([4]; representative histogram) [counts] | DCF-DA staining compared with control [5] | TUNEL-positive nuclei compared with control [6] | Bax protein levels higher than control [7] [%] | Bcl-2 protein levels greater than DMSO control [8] [%] | Maximal ADP-stimulated respiration supported by complex I substrates (glutamate + malate) [9] | In vivo and in vitro calcium-dependent mitochondrial PTP opening [10]
CC(O)(CCO)CC(=O)O (stereo not shown) [mevalonate] | prevented | prevented |  |  |  |  |  |  |  |  |  |  |  |  |  | 
CCC(C)(C)C(=O)O[C@H]1C[C@@H](C)C=C2C=C[C@H](C)[C@H](CC[C@@H]3C[C@@H](O)CC(=O)O3)[C@H]21 [simvastatin] |  |  | 5 | not visible | less dense and atrophied | 22.3 | 0.87 × 10^6 cells/ml | 9.89 ± 1.04 | approximately 44% | 46.1 | increased staining | More TUNEL-positive nuclei | 53 | 100 | significantly impaired | increased
